{"source": "paper PMC12533025", "about": "(Scientific Reports, 2025)", "key": {"male Wistar mice": {"tested_on": "male Wistar mice", "test": "Warm-water tail-flick test", "type": "in vivo", "details": "for acute antinociceptive agonist effect, tail flick assay: up to 30 mg/kg dose; for percentage of maximum possible effect (% MPE), tail flick assay: compared with the KOP agonist Nalbuphine"}, "KOP [1]": {"target": "T1, KOP (Mus musculus, UniProt P33534)", "test": "[35S]-GTPγS stimulated binding functional assay, KOP", "type": "biochemical", "details": "for agonism in the [35S]-GTPγS functional assay: KOP and MOP functional assay", "in_short": "(§1)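 Membranes come from CHO cells expressing cloned mouse opioid receptors. Membrane protein (10 µg) is incubated with test compound (5µM), […] and 0.1nM [35S]-GTPγS in 50mM Tris, 3mM MgCl2, 0.2mM EDTA, pH 7.7, for 2 h at room temperature. Non-specific binding is defined with 20µM unlabelled GTPγS. Full-agonist references at 5µM are DAMGO (MOP) and salvinorin A (KOP).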"}, "[2]": {"details": "clinical trials; cited from earlier work"}, "prolactin": {"tested_on": "prolactin", "test": "Prolactin ELISA assay", "type": "in vivo, mice", "details": "rat prolactin ELISA test; relative to normal level", "in_short": "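After dosing, blood is drawn by retro-orbital sinus bleed from isoflurane-anaesthetised mice and spun at 1000 g, 4 °C, 10 min. Plasma is diluted 1:20 and prolactin is measured by […] prolactin sandwich ELISA per kit protocol. Values are in ng/mL. Groups are compared with control by one-way ANOVA and Dunnett post-hoc test (p < 0.05).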"}, "MOP [3]": {"target": "T2, MOP (Mus musculus, UniProt P42866)", "test": "[35S]-GTPγS stimulated binding functional assay, MOP", "type": "biochemical", "in_short": "as §1"}, "MOP [4]": {"target": "T2, MOP", "test": "Radioligand competitive binding assay, MOP", "details": "MOP over KOP"}, "KOP [5]": {"target": "T1, KOP", "test": "Radioligand competitive binding assay, KOP", "details": "KOP versus MOP binding"}, "KOP [6]": {"target": "KOP", "details": "[35S]GTP-γ-S assay; cited from earlier work"}, "[7]": {"details": "cited from earlier work"}}}
{"smiles": "CC(C)[C@@H](CN1CCc2ccccc2C1)NC(=O)c1cccc(-c2cccc(O)c2)c1", "note": "[(S)-10h, (S)-N-(1-(3,4-dihydroisoquinolin-2(1H)-yl)-3-methylbutan-2-yl)-3′-hydroxy-[1,1′-biphenyl]-3-carboxamide]", "values": [{"measurement": "acute antinociceptive agonist effect, tail flick assay", "setting": "male Wistar mice", "result": "failed to show any significant agonist effect"}, {"measurement": "functional character at KOP/MOP", "setting": "KOP [1]; KOP and MOP", "result": "non-selective KOP/MOP antagonist"}, {"measurement": "agonism in the [35S]-GTPγS functional assay", "setting": "KOP [1]", "result": "failed to produce any agonism"}]}
{"smiles": "Cc1cc(C)cc([C@@H]2CCCN2Cc2ccc(Oc3ccc(C(N)=O)cc3F)cc2)c1", "note": "[Aticaprant]", "values": [{"measurement": "adverse effects (NSVT)", "setting": "[2]", "result": "devoid of the NSVT effect"}]}
{"smiles": "CC(C)[C@@H](CN1CCc2ccccc2C1)NC(=O)c1cccc(-c2cccc(C#N)c2)c1", "note": "[(S)-10i, (S)-3′-cyano-N-(1-(3,4-dihydroisoquinolin-2(1H)-yl)-3-methylbutan-2-yl)-[1,1′-biphenyl]-3-carboxamide]", "values": [{"measurement": "acute antinociceptive agonist effect, tail flick assay", "setting": "male Wistar mice", "result": "failed to show any significant agonist effect"}, {"measurement": "agonism in the [35S]-GTPγS functional assay", "setting": "KOP [1]", "result": "failed to produce any agonism"}]}
{"smiles": "CC(C)[C@H](CN1CCc2ccccc2C1)NC(=O)Cc1c[nH]c2ccccc12", "note": "[(R)-10c, (R)-N-(1-(3,4-dihydroisoquinolin-2(1H)-yl)-3-methylbutan-2-yl)-2-(1H-indol-3-yl)acetamide]", "values": [{"measurement": "acute antinociceptive agonist effect, tail flick assay", "setting": "male Wistar mice", "result": "failed to show any significant agonist effect"}]}
{"smiles": "Cc1c(CC(=O)N[C@@H](CN2CCc3ccccc3C2)C(C)C)cccc1[N+](=O)[O-]", "note": "[(R)-10m, (R)-N-(1-(3,4-dihydroisoquinolin-2(1H)-yl)-3-methylbutan-2-yl)-2-(2-methyl-3-nitrophenyl)acetamide]", "values": [{"measurement": "blood prolactin levels", "setting": "prolactin", "result": "double"}, {"measurement": "latency in the tail-flick animal model", "setting": "male Wistar mice; compared with positive control Nalbuphine", "result": "comparable latency to the positive control, Nalbuphine"}, {"measurement": "percentage of maximum possible effect (% MPE), tail flick assay", "setting": "male Wistar mice", "result": "comparable to that of the KOP agonist Nalbuphine"}, {"measurement": "EC50", "setting": "MOP [3]", "result": 94.5, "unit": "nM"}, {"measurement": "IC50", "setting": "MOP [3]", "result": 94.5, "unit": "nM"}, {"measurement": "EC50", "setting": "KOP [1]", "result": 666, "unit": "nM"}, {"measurement": "MOP selectivity", "setting": "MOP [4]", "result": 23, "unit": "fold"}]}
{"smiles": "CC(C)[C@@H](CN1CCc2ccccc2C1)NC(=O)c1cccc(-c2cccnc2)c1", "note": "[(S)-10j, (S)-N-(1-(3,4-dihydroisoquinolin-2(1H)-yl)-3-methylbutan-2-yl)-3-(pyridin-3-yl)benzamide]", "values": [{"measurement": "blood prolactin levels", "setting": "prolactin", "result": "double"}, {"measurement": "percentage of maximum possible effect (% MPE), tail flick assay", "setting": "male Wistar mice", "result": "comparable to that of the KOP agonist Nalbuphine"}]}
{"smiles": "CC(C)Cc1ccc([C@@H](C)C(=O)NC(CN2CCc3ccccc3C2)C(C)C)cc1", "note": "(stereo partly drawn) [(R)-10d]", "values": [{"measurement": "blood prolactin levels", "setting": "prolactin", "result": "double"}, {"measurement": "percentage of maximum possible effect (% MPE), tail flick assay", "setting": "male Wistar mice", "result": "comparable to that of the KOP agonist Nalbuphine"}, {"measurement": "KOP selectivity", "setting": "KOP [5]", "result": "most selective"}]}
{"smiles": "CC(C)[C@@H](CN1CC[C@@](C)(c2cccc(O)c2)[C@@H](C)C1)NC(=O)[C@H]1Cc2ccc(O)cc2CN1", "note": "[JDTic]", "values": [{"measurement": "Ki", "setting": "KOP [6]", "result": 0.006, "unit": "nM"}, {"measurement": "µ/ĸ ratio", "setting": "KOP [6]", "result": 570}, {"measurement": "δ/ĸ ratio", "setting": "KOP [6]", "result": "> 16600"}, {"measurement": "blood–brain barrier penetration", "setting": "[7]", "result": "low blood–brain barrier penetration"}, {"measurement": "adverse effects (NSVT)", "setting": "[2]", "result": "non-sustained ventricular tachycardia (NSVT)"}]}
